{"source": "ChEMBL document CHEMBL1122384", "about": "“Synthesis and evaluation of 24-(isopropyl[75Se]seleno)chol-5-en-3 beta-ol” (J Med Chem, 1983)", "key": {"Rattus norvegicus [1]": {"system": "Rattus norvegicus", "experiment": "Tested for distribution of radioactivity in female rat tissue at 1 hr after intravenous administration in liver", "format": "ADME, organism-based", "details": "in vivo", "in_short": "(§1)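 Female Fischer 344 rats (160–180 g), food and water ad libitum, received 5–10 μCi i.v. via lateral tail vein (1 mL Tween 80–EtOH–saline) under light Et₂O anesthesia. At each time they were anesthetized and decapitated, and organs were rinsed in saline, blotted, weighed and gamma counted. Values are % dose/g, mean and range of 3 rats.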"}, "Homo sapiens [2]": {"species_on_record": "Homo sapiens", "experiment": "Adsorbed radiation dose value was calculated to human liver", "format": "functional", "in_short": "(§2)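 Human absorbed radiation dose estimated by the standard MIRD method from rat tissue distribution (% dose/g, 1 h–21 days) and excretion data. Excretion came from three individually caged female rats, with urine and feces collected daily over 21 days.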"}, "Rattus norvegicus [3]": {"system": "Rattus norvegicus", "experiment": "Tested for distribution of radioactivity in female rat tissue at 7 day after intravenous administration in kidney", "format": "ADME, organism-based", "details": "in vivo, 168 h", "in_short": "(§3)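 Female Fischer 344 rats (160–180 g), food and water ad libitum. Se-75-labeled steroid dissolved in EtOH, formulated in Tween 80–EtOH–saline; 5–10 μCi in 1 mL injected into a lateral tail vein under light Et₂O anesthesia. At each time point, 3 rats killed by decapitation under Et₂O. Organs rinsed with saline, blotted, weighed and gamma counted. Values are % dose/g, mean and range.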"}, "Homo sapiens [4]": {"species_on_record": "Homo sapiens", "experiment": "Adsorbed radiation dose value was calculated to human kidney", "format": "functional", "in_short": "as §2"}, "Rattus norvegicus [5]": {"system": "Rattus norvegicus", "experiment": "Tested for distribution of radioactivity in female rat tissue at 18 hr after intravenous administration in blood", "format": "ADME, organism-based", "details": "in vivo", "in_short": "as §1"}, "Rattus norvegicus [6]": {"system": "Rattus norvegicus", "experiment": "Tested for distribution of radioactivity in female rat tissue at 21 day after intravenous administration in kidney", "format": "ADME, organism-based", "details": "in vivo, 504 h", "in_short": "as §1"}, "Rattus norvegicus [7]": {"system": "Rattus norvegicus", "experiment": "Tested for distribution of radioactivity in female rat tissue at 14d ay after intravenous administration in liver", "format": "ADME, organism-based", "details": "in vivo", "in_short": "as §1"}, "Homo sapiens [8]": {"species_on_record": "Homo sapiens", "experiment": "Adsorbed radiation dose value was calculated to human lungs", "format": "functional", "in_short": "as §2"}, "Homo sapiens [9]": {"species_on_record": "Homo sapiens", "experiment": "Adsorbed radiation dose value was calculated to human ovaries", "format": "functional, Female gonad", "in_short": "as §2"}, "Rattus norvegicus [10]": {"system": "Rattus norvegicus", "experiment": "Tested for distribution of radioactivity in female rat tissue at 1 hr after intravenous administration in adrenal", "format": "ADME, organism-based", "details": "in vivo", "in_short": "as §1"}, "Rattus norvegicus [11]": {"system": "Rattus norvegicus", "experiment": "Tested for distribution of radioactivity in female rat tissue at 7 day after intravenous administration in ovaries", "format": "ADME, organism-based", "details": "in vivo, 168 h", "in_short": "as §3"}, "Homo sapiens [12]": {"species_on_record": "Homo sapiens", "experiment": "Adsorbed radiation dose value was calculated to human pancreas", "format": "functional", "in_short": "as §2"}, "Rattus norvegicus [13]": {"system": "Rattus norvegicus", "experiment": "Tested for distribution of radioactivity in female rat tissue at 3 day after intravenous administration in ovaries", "format": "ADME, organism-based", "details": "in vivo, 72 h", "in_short": "as §1"}, "Rattus norvegicus [14]": {"system": "Rattus norvegicus", "experiment": "Tested for distribution of radioactivity in female rat tissue at 3 day after intravenous administration in kidney", "format": "ADME, organism-based", "details": "in vivo, 72 h", "in_short": "as §1"}, "[15]": {"experiment": "Adrenal/Tissue ratio calculated from percent dose per gram of tissue determined after 1 day intravenous administration from liver", "format": "functional", "in_short": "(§4)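 Female Fischer 344 rats (160–180 g), fed ad libitum. Steroid dissolved in EtOH, formulated in Tween 80–EtOH–saline, 5–10 μCi in 1 mL given into a lateral tail vein under light Et₂O anesthesia. Organs removed 1 day post-injection, rinsed, blotted, weighed and gamma counted, 3 rats per time point. Ratios taken from adrenal vs tissue % dose/g.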"}, "Rattus norvegicus [16]": {"system": "Rattus norvegicus", "experiment": "Tested for distribution of radioactivity in female rat tissue at 18 hr after intravenous administration in adrenal", "format": "ADME, organism-based", "details": "in vivo", "in_short": "as §1"}, "Rattus norvegicus [17]": {"system": "Rattus norvegicus", "experiment": "Tested for distribution of radioactivity in female rat tissue at 21 day after intravenous administration in ovaries", "format": "ADME, organism-based", "details": "in vivo, 504 h", "in_short": "as §1"}, "[18]": {"experiment": "Adrenal/Tissue ratio calculated from percent dose per gram of tissue determined after 1 day intravenous administration from lung", "format": "functional", "in_short": "as §4"}, "Rattus norvegicus [19]": {"system": "Rattus norvegicus", "experiment": "Tested for distribution of radioactivity in female rat tissue at 18 hr after intravenous administration in kidney", "format": "ADME, organism-based", "details": "in vivo", "in_short": "as §1"}, "Rattus norvegicus [20]": {"system": "Rattus norvegicus", "experiment": "Tested for distribution of radioactivity in female rat tissue at 1 hr after intravenous administration in blood", "format": "ADME, organism-based", "details": "in vivo", "in_short": "as §1"}, "Rattus norvegicus [21]": {"system": "Rattus norvegicus", "experiment": "Tested for distribution of radioactivity in female rat tissue at 6 hr after intravenous administration in liver", "format": "ADME, organism-based", "details": "in vivo", "in_short": "as §1"}, "Rattus norvegicus [22]": {"system": "Rattus norvegicus", "experiment": "Tested for distribution of radioactivity in female rat tissue at 18 hr after intravenous administration in ovaries", "format": "ADME, organism-based", "details": "in vivo", "in_short": "as §1"}, "Homo sapiens [23]": {"species_on_record": "Homo sapiens", "experiment": "Adsorbed radiation dose value was calculated to human adrenals", "format": "functional, Adrenal gland", "in_short": "as §2"}, "Homo sapiens [24]": {"species_on_record": "Homo sapiens", "experiment": "Adsorbed radiation dose value was calculated to human spleen", "format": "functional", "in_short": "as §2"}, "[25]": {"experiment": "Adrenal/Tissue ratio calculated from percent dose per gram of tissue determined after 1 day intravenous administration from pancreas", "format": "functional", "in_short": "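Female Fischer 344 rats (160–180 g), food and water ad libitum, lightly anaesthetized with Et2O. [75Se]-labelled steroid was given in Tween 80–EtOH–saline, 5–10 μCi, by lateral tail-vein injection. Rats were killed by decapitation under Et2O; organs were rinsed, blotted, weighed and gamma-counted. Adrenal/tissue ratio is from % dose/g, mean of three rats per time point.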"}, "Rattus norvegicus [26]": {"system": "Rattus norvegicus", "experiment": "Tested for distribution of radioactivity in female rat tissue at 14d ay after intravenous administration in blood", "format": "ADME, organism-based", "details": "in vivo", "in_short": "as §1"}, "Rattus norvegicus [27]": {"system": "Rattus norvegicus", "experiment": "Tested for distribution of radioactivity in female rat tissue at 6 hr after intravenous administration in kidney", "format": "ADME, organism-based", "details": "in vivo", "in_short": "as §1"}, "Rattus norvegicus [28]": {"system": "Rattus norvegicus", "experiment": "Tested for distribution of radioactivity in female rat tissue at 21 day after intravenous administration in liver", "format": "ADME, organism-based", "details": "in vivo, 504 h", "in_short": "as §1"}}, "data": [{"smiles": "CC(C)[Se]CCC[C@H](C)[C@H]1CC[C@H]2[C@@H]3CC=C4C[C@@H](O)CC[C@]4(C)[C@H]3CC[C@]12C", "values": [{"measurement": "Dose/g", "setting": "Rattus norvegicus [1]", "value": 6.73, "unit": "%"}, {"measurement": "Dose", "setting": "Homo sapiens [2]", "value": 3.7, "unit": "rd mCi-1"}, {"measurement": "Dose/g", "setting": "Rattus norvegicus [3]", "value": 1.34, "unit": "%"}, {"measurement": "Dose", "setting": "Homo sapiens [4]", "value": 3.8, "unit": "rd mCi-1"}, {"measurement": "Dose/g", "setting": "Rattus norvegicus [5]", "value": 1, "unit": "%"}, {"measurement": "Dose/g", "setting": "Rattus norvegicus [6]", "value": 0.64, "unit": "%"}, {"measurement": "Dose/g", "setting": "Rattus norvegicus [7]", "value": 0.5, "unit": "%"}, {"measurement": "Dose", "setting": "Homo sapiens [8]", "value": 3.2, "unit": "rd mCi-1"}, {"measurement": "Dose", "setting": "Homo sapiens [9]", "value": 5.9, "unit": "rd mCi-1"}, {"measurement": "Dose/g", "setting": "Rattus norvegicus [10]", "value": 15.65, "unit": "%"}, {"measurement": "Dose/g", "setting": "Rattus norvegicus [11]", "value": 3.82, "unit": "%"}, {"measurement": "Dose", "setting": "Homo sapiens [12]", "value": 3.4, "unit": "rd mCi-1"}, {"measurement": "Dose/g", "setting": "Rattus norvegicus [13]", "value": 3.81, "unit": "%"}, {"measurement": "Dose/g", "setting": "Rattus norvegicus [14]", "value": 1.48, "unit": "%"}, {"measurement": "Ratio", "setting": "[15]", "value": 27.1}, {"measurement": "Dose/g", "setting": "Rattus norvegicus [16]", "value": 42.97, "unit": "%"}, {"measurement": "Dose/g", "setting": "Rattus norvegicus [17]", "value": 2.52, "unit": "%"}, {"measurement": "Ratio", "setting": "[18]", "value": 10.9}, {"measurement": "Dose/g", "setting": "Rattus norvegicus [19]", "value": 1.87, "unit": "%"}, {"measurement": "Dose/g", "setting": "Rattus norvegicus [20]", "value": 3.97, "unit": "%"}, {"measurement": "Dose/g", "setting": "Rattus norvegicus [21]", "value": 4.93, "unit": "%"}, {"measurement": "Dose/g", "setting": "Rattus norvegicus [22]", "value": 6.12, "unit": "%"}, {"measurement": "Dose", "setting": "Homo sapiens [23]", "value": 30, "unit": "rd mCi-1"}, {"measurement": "Dose", "setting": "Homo sapiens [24]", "value": 3.4, "unit": "rd mCi-1"}, {"measurement": "Ratio", "setting": "[25]", "value": 46.4}, {"measurement": "Dose/g", "setting": "Rattus norvegicus [26]", "value": 0.16, "unit": "%"}, {"measurement": "Dose/g", "setting": "Rattus norvegicus [27]", "value": 1.69, "unit": "%"}, {"measurement": "Dose/g", "setting": "Rattus norvegicus [28]", "value": 0.34, "unit": "%"}]}]}
